Active and inactive are the calls of the source. The calls are words filed in the database; no cut-off is given here.

In one series the test system is MCF7. Kind of series: Cytotoxicity against human MCF7 cells assessed as inhibition of cell growth incubated for 72 hrs by MTT assay. It is filed as functional, cell-based. Conditions: MCF7, 72 h.
Series [1] deals with PANC-1. Kind of series: Cytotoxicity against human PANC-1 cells assessed as inhibition of cell growth incubated for 72 hrs by MTT assay. It is filed as functional, cell-based. The settings on record: PANC-1, 72 h. In short, it runs like this:
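Cells seeded and grown to 70–80% confluence, then exposed for 72 h to a titration series (0.2–1000 nM). Viability read by MTT relative to untreated cells, with 6 replicates per concentration. IC50 fitted with a Hill-slope model.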

Series [2] in a line: Cytotoxicity against CD-1 mouse Primary hepatocyte assessed as inhibition of cell growth incubated for 72 hrs by MTT assay. It is filed as toxicity, cell-based. The settings on record: primary hepatocytes.
Series [3] is described as follows: Tmax in CD-1 mouse at 1 mg/kg,iv administration measured upto 48 hrs by LC-MS/MS analysis. The series is classed as ADME, organism-based. Conditions: in vivo. In short, it runs like this:
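Male ICR mice (n=3, 6 weeks) given 1 mg/kg i.v. from a 0.5 mg/mL solution in 20% DMSO/16% PEG/4% dextrose in PBS. Tail-vein blood (10 μL) drawn at 2, 5, 15 and 30 min and at 1, 2, 4, 8, 24 and 48 h. Plasma quantified by LC-MS/MS against 0.5–1000 ng/mL calibration standards with QC samples. Parameters from non-compartmental analysis.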

Series [4] in a line: Cmax in CD-1 mouse at 1 mg/kg,iv administration measured upto 48 hrs by LC-MS/MS analysis. It is filed as ADME, organism-based. Conditions: in vivo. In short, it runs like this:
(§1)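 Single intravenous bolus in ICR male mice (n = 3, 6 weeks); dosing solution 0.5 mg/mL in 20% DMSO, 16% PEG, 4% dextrose in PBS. Tail-vein blood (10 μL) taken at 2, 5, 15, 30 min and 1, 2, 4, 8, 24, 48 h. Plasma quantified by LC-MS/MS against a 0.5–1000 ng/mL calibration; parameters from non-compartmental analysis.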

A short description of series [5]: Clearance in CD-1 mouse at 1 mg/kg,iv administration measured upto 48 hrs by LC-MS/MS analysis. The series is classed as ADME, organism-based. Conditions: in vivo. In short, it runs like this: as §1
The next series concerns the target T1, Endothelin-1 receptor (Homo sapiens, UniProt P25101).
T1 sequence (P25101 whole entry): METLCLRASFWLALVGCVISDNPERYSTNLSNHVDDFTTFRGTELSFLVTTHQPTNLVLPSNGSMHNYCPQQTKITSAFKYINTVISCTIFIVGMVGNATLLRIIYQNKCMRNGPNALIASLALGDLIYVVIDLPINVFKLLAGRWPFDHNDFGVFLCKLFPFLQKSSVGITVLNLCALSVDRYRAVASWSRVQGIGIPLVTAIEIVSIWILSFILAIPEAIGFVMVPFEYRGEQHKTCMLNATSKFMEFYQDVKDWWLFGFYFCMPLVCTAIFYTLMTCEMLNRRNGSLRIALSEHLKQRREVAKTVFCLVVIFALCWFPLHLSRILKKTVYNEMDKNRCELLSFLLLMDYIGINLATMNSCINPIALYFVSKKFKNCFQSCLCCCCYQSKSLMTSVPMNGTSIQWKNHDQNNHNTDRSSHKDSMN
Kind of series: Antagonist activity at EDNRA (unknown origin) by calcium flux assay. The series is classed as toxicity. In short, it runs like this: (§2)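 Tested in a commercial off-target safety screening panel of 78 targets. Values reported as RC50, taken as IC50 except for agonist mode, where RC50 is EC50.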

Series [6] deals with Prostaglandin G/H synthase 1 (Homo sapiens, UniProt P23219). The experiment in a line: Inhibition of COX1 (unknown origin). It is filed as toxicity. In short, it runs like this:
as §2

For series [7], the target named is Voltage-gated inwardly rectifying potassium channel KCNH2 (Homo sapiens, UniProt Q12809). The experiment in a line: Inhibition of hERG transfected in HEK293 cells at 10 uM by patch clamp assay. The series is classed as toxicity, cell-based. Conditions: hek293, 10 µM.
Sequence of Voltage-gated inwardly rectifying potassium channel KCNH2 (Q12809 whole entry): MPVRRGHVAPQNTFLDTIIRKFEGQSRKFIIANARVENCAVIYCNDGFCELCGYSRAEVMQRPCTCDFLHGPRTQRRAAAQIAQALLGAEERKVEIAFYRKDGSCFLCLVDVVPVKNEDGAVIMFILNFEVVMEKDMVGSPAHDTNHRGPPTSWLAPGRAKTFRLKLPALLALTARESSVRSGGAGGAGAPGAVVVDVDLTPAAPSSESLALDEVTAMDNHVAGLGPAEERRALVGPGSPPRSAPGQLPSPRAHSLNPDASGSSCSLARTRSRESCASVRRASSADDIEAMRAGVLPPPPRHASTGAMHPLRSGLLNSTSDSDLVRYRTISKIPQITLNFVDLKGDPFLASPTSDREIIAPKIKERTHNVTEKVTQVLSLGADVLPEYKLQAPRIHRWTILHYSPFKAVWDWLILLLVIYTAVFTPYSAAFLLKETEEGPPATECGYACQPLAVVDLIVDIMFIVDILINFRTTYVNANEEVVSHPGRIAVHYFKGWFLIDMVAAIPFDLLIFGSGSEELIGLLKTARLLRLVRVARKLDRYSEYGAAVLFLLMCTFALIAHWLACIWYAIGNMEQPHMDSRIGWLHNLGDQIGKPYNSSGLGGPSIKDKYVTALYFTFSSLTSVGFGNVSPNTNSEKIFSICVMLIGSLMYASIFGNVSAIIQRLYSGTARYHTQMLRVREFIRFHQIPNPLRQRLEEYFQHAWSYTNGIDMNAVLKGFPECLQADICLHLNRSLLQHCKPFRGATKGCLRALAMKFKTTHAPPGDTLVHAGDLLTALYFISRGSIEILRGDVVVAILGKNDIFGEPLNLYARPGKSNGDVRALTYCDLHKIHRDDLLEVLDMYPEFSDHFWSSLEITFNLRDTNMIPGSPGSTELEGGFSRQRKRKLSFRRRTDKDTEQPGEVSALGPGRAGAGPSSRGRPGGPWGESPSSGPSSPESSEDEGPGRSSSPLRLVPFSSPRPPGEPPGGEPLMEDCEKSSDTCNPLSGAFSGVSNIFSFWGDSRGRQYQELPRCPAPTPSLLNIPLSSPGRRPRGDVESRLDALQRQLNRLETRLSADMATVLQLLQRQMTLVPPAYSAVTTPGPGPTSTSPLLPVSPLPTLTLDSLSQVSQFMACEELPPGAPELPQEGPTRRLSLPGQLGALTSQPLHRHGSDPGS
Series [8] relates to PANC-1. The experiment in a line: Cytotoxicity against human PANC-1 cells mediated with siRNA control assessed as inhibition of cell growth incubated for 72 hrs by MTT assay. The series is classed as functional, cell-based. The settings on record: PANC-1, 72 h. In short, it runs like this:
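PANC-1 cells with stable lentiviral shRNA knockdown of SRC-3 or control shRNA; SRC-3 levels checked by western blot. Cells treated with a dose series for 72 h and viability read by MTT.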

In series [9] the test system is MDA-MB-468. Kind of series: Cytotoxicity against human MDA-MB-468 cells assessed as inhibition of cell growth preincubated for 3 to 6 hrs followed by compound washout and incubated for 72 hrs by MTT assay. It is filed as functional, cell-based. The settings on record: time 3-6 hrs. In short, it runs like this: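 MDA-MB-468 cells (RPMI 1640, 5% FBS) exposed to compound for varying durations, washed with PBS, then kept in culture to a total of 72 h. Viability read by MTT; EC50 and EC90 determined at each exposure time.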

Series [10] concerns MDA-MB-468. Kind of series: Cytotoxicity against human MDA-MB-468 cells assessed as chromatin accessibility alteration observed after 4 hrs by ATAC-seq analysis. The series is classed as functional, cell-based. In short, it runs like this: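 MDA-MB-468 cells treated for 4 h (ATAC-seq) or 12 h (RNA-seq) before chromatin accessibility or transcript profiling.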
The subject of another series is Panc-1-Luc. Kind of series: Antitumor activity against human Panc-1-Luc cells orthotopically xenografted in SCID mouse assessed as reduction in tumor growth at 10 mg/kg,ip administration once daily for 63 days. It is filed as functional, organism-based. The settings on record: time 63.0 day. In short, it runs like this: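 Panc-1-Luc cells (0.5×10^6) implanted orthotopically in pancreas of male SCID mice (8 weeks). Mice randomized by luciferase imaging (n = 5/group); from day 8 given 10 mg/kg or vehicle daily. Tumor measured weekly by luciferase imaging and calipers (length × width²/2), body weight weekly; tumors harvested at day 63.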

Series [11] relates to MDA-PCa-118b. Kind of series: Antitumor activity against patient derived MDA-PCa-118b cells xenografted in SCID mouse assessed as reduction in bone metastasis at 10 mg/kg,ip administration measured after 4 weeks by X-ray imaging analysis. The series is classed as functional, organism-based. The settings on record: Homo sapiens. In short, it runs like this: (§3)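 AR-PDX 118b cells (1×10^5) injected via intra-femoral artery in male SCID mice (8–9 weeks). After 2 weeks, 10 mg/kg/day ip or vehicle for 4 weeks (n = 9/group). X-ray imaging every two weeks. At the end, femurs CT-scanned (5 per group) with 3D-reconstruction tumor size, and H&E histology used for tumor/femur area ratio.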

Series [12] has as its system MDA-PCa-118b. Kind of series: Antitumor activity against patient derived MDA-PCa-118b cells xenografted in SCID mouse assessed as reduction in bone damage at 10 mg/kg,ip administration measured after 4 weeks by X-ray imaging analysis. It is filed as functional, organism-based. The settings on record: Homo sapiens. In short, it runs like this:
as §3

Series [13] relates to MDA-PCa-118b. Kind of series: Antitumor activity against patient derived MDA-PCa-118b cells xenografted in SCID mouse assessed as reduction in tumor burden in femur at 10 mg/kg,ip administration measured after 4 weeks by CT imaging analysis. The series is classed as functional, organism-based. The settings on record: Homo sapiens. In short, it runs like this: as §3
Series [14] in a line: Antitumor activity against patient derived MDA-PCa-118b cells xenografted in SCID mouse assessed as reduction in femur volume at 10 mg/kg,ip administration measured after 4 weeks by CT imaging analysis. It is filed as functional, Homo sapiens. Set-up: scale not given: the % may be the effect or the level left. In short, it runs like this:
as §3

Series [15] in a line: Antitumor activity against patient derived MDA-PCa-118b cells xenografted in SCID mouse assessed as reduction in ratio of tumor area to femur area at 10 mg/kg,ip administration measured after 4 weeks by CT imaging analysis. The series is classed as functional, Homo sapiens. Set-up: scale not given: the % may be the effect or the level left. In short, it runs like this:
as §3

Series [16] has as its system MDA-MB-468. The experiment in a line: Cytotoxicity against human MDA-MB-468 cells assessed as change in gene expression observed after 12 hrs by RNA-seq assay.

Sequence of Prostaglandin G/H synthase 1 (P23219 whole entry): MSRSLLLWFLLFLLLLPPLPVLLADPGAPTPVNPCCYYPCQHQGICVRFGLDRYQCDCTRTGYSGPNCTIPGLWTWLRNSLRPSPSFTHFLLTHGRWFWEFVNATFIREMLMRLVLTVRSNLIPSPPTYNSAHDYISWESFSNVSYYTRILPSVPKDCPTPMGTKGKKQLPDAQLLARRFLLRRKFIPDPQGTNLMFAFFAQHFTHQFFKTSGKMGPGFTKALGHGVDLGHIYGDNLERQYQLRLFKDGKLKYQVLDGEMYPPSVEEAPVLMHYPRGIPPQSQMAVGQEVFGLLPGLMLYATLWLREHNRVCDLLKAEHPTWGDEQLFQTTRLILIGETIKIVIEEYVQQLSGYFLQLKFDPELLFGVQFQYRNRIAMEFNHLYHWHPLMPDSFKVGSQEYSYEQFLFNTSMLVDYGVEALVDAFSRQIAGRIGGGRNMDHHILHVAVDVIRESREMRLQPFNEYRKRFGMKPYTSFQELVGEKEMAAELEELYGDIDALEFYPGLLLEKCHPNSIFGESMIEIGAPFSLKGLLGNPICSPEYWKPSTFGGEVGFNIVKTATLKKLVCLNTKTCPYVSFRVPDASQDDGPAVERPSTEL

`C/C(=N\N=c1/[nH]c2cc(F)c(F)cc2n1C)c1ccc(F)cn1`: the half-inhibitory concentration (IC50) is 0.0034 µM in the series with MCF7; 0.029 µM in the series with PANC-1 [1]; 4 µM at Endothelin-1 receptor; 3.1 µM in series [6]; 0.0252 µM with PANC-1 [8]. Further, the IC50 at 72 h in [2] is above 1 µM. In [3], the Tmax came out at 1.98 min. For the same compound, the Cmax in series [4] came out at 1.066 µg/mL. The clearance in series [5] stood at 1.32 L/h/kg. Besides, the “inhibition (INH)” value in series [7] is reported as “Active”. In addition, the outcome in the series with MDA-MB-468 [9], in the series with MDA-MB-468 [10], in the series with Panc-1-Luc, with MDA-PCa-118b [11], in the series with MDA-PCa-118b [12] and with MDA-PCa-118b [13] was Active. Also, in the series on MDA-MB-468 [16], the outcome was Active. In addition, the results for the Activity in series [14] and in series [15] were above 55% and above 50%, respectively.

(Values after ChEMBL document CHEMBL5543124, “Lead Compound Development of SRC-3 Inhibitors with Improved Pharmacokinetic Properties and Anticancer Efficacy” (J Med Chem, 2024).)
